Legend:
[1] = Drug uptake in BALB/c mouse hippocampus at 20 to 40 mg/kg, ip measured after 10 mins by mass spectroscopy method; assay type: ADME, organism-based; conditions: in vivo, dose 20-40 mg/kg
Outline: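 BALB/c mice were dosed i.p.: 20 mg/kg with brains taken at 10 min (two mice), or 40 mg/kg with brains taken at 10 and 30 min. Dorsal hippocampus was dissected on wet ice, extracted in acetonitrile and analysed by LC–MS/MS in MRM mode (m/z 485 [M+Na+] transitions) against a 4,5-diphenylimidazole internal standard.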

[2] = AUC in Swiss Webster mouse liver at 40 mg/kg, ip by LC-MS/MS analysis; assay type: ADME, organism-based; design: dose 40 mg/kg; conditions: in vivo
Outline: (§1)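 Single i.p. dose of 40 mg/kg in Swiss Webster mice; blood, brain and liver taken at several time points. Tissues homogenized in acetonitrile, centrifuged, spin-filtered, dried and reconstituted, with 4,5-diphenylimidazole as instrument standard. Quantified by LC–MS/MS on a C18 column with a formic acid/MeCN gradient. Mean ± SD (n = 4), fitted to a two-compartment PK model.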

DU-145 = assay: Cytotoxicity against human DU-145 cells assessed as reduction in cell viability at 100 uM incubated for 48 hrs by MTT assay; assay type: functional
Outline: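 DU145 cells in DMEM with 10% FBS were seeded at 14 000 cells/well and allowed to adhere for 24 h. Test agents were diluted from 10 mM DMSO stocks (100, 50, 25 µM; 10, 5, 1.25 nM) and applied in triplicate for 48 h at 37 °C, 5% CO2, with DMSO as vehicle. Read-out was 250 µg/mL MTT for 4 h, DMSO solubilization, and A570 with 690 nm reference. Values normalized to DMSO.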

[3] = Tmax in Swiss Webster mouse liver at 40 mg/kg, ip by LC-MS/MS analysis; assay type: ADME, organism-based; outline: as §1
[4] = Drug uptake in BALB/c mouse brain at 40 mg/kg, ip measured upto 60 mins by mass spectroscopy analysis; assay type: ADME, organism-based; conditions: in vivo, 1 h
Outline: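 BALB/c mice received 40 mg/kg i.p. Retro-orbital blood was collected under isoflurane, then liver and whole brain after CO2 euthanasia, at 10, 30 and 60 min. Acetonitrile extracts were spin-filtered with 4,5-diphenylimidazole as instrument standard and analysed by LC–MS/MS.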

[5] = Elimination rate in Swiss Webster mouse liver at 40 mg/kg, ip by LC-MS/MS analysis; assay type: ADME, organism-based; outline: as §1
Histone deacetylase 2 [6] = target: T1, Histone deacetylase 2 (Homo sapiens, UniProt Q92769); assay: Inhibition of recombinant human full-length HDAC2 preincubated for 20 mins with DTT followed by enzyme addition and measured after 10 mins by Glo-luminescence assay
Outline: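 Compounds were serially diluted and incubated with enzyme for 10 min. HDAC-Glo I/II substrate/developer was then added, and luminescence read after 40 min at 23 °C. IC50 from four-parameter fits from two independent titrations, mean ± SD.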

[7] = Elimination rate in Swiss Webster mouse blood at 40 mg/kg, ip by LC-MS/MS analysis; assay type: ADME, organism-based; outline: as §1
[8] = Tmax in Swiss Webster mouse brain at 40 mg/kg, ip by LC-MS/MS analysis; assay type: ADME, organism-based; outline: as §1
Histone deacetylase 1 = Histone deacetylase 1 (Homo sapiens, UniProt Q13547); assay: Inhibition of HDAC1 in human DU-145 cells assessed as increase in histone H3 acetylation after 24 hrs by immunofluorescence microscopy; assay type: cell-based
[9] = Half life in Swiss Webster mouse brain at 40 mg/kg, ip by LC-MS/MS analysis; assay type: ADME, organism-based; conditions: in vivo; outline: as §1
Histone deacetylase 8 = target: T2, Histone deacetylase 8 (Homo sapiens, UniProt Q9BY41); assay: Inhibition of HDAC8 in human DU-145 cells assessed as increase in histone H3 acetylation after 24 hrs by immunofluorescence microscopy; assay type: cell-based
T2 sequence (Q9BY41 whole entry): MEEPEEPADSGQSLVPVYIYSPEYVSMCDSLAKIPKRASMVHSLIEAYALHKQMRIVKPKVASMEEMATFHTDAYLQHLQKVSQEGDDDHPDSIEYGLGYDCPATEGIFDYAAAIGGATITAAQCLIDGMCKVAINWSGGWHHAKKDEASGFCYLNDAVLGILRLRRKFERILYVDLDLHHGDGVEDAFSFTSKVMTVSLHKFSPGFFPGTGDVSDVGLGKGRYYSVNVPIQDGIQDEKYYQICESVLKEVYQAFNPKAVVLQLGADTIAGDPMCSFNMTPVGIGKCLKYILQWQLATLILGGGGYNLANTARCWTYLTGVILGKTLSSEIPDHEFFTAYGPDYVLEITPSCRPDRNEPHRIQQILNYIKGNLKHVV

[10] = Half life in Swiss Webster mouse liver at 40 mg/kg, ip by LC-MS/MS analysis; assay type: ADME, organism-based; conditions: in vivo; outline: as §1
[11] = Cmax in Swiss Webster mouse blood at 40 mg/kg, ip by LC-MS/MS analysis; assay type: ADME, organism-based; design: route intraperitoneal, dose 40 mg/kg; conditions: in vivo; outline: as §1
[12] = Toxicity in ip dosed BALB/c mouse assessed as maximum tolerated dose measured after 2 weeks; assay type: organism-based; conditions: in vivo, 336 h
Outline: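 Healthy BALB/c mice, compound in 20% DMSO/saline, single i.p. dose. One mouse each at 200, 100 and 50 mg/kg, then 25, 12.5 and 6.25 mg/kg if needed, repeated until a tolerated dose was found. Last test repeated once. Mice weighed daily for 8 days; euthanized at >20% weight loss or overt toxicity. Morbidity/mortality followed over 2 weeks; triplicate experiments.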

Histone deacetylase 2 [13] = target: T1, Histone deacetylase 2; assay: Inhibition of HDAC2 in human DU-145 cells assessed as increase in histone H3 acetylation after 24 hrs by immunofluorescence microscopy; assay type: cell-based
[14] = target: T3, Protein deacetylase HDAC6 (Homo sapiens, UniProt Q9UBN7); assay: Inhibition of HDAC6 in human DU-145 cells assessed as increase in histone H3 acetylation after 24 hrs by immunofluorescence microscopy; assay type: cell-based
T3 sequence (Q9UBN7 whole entry): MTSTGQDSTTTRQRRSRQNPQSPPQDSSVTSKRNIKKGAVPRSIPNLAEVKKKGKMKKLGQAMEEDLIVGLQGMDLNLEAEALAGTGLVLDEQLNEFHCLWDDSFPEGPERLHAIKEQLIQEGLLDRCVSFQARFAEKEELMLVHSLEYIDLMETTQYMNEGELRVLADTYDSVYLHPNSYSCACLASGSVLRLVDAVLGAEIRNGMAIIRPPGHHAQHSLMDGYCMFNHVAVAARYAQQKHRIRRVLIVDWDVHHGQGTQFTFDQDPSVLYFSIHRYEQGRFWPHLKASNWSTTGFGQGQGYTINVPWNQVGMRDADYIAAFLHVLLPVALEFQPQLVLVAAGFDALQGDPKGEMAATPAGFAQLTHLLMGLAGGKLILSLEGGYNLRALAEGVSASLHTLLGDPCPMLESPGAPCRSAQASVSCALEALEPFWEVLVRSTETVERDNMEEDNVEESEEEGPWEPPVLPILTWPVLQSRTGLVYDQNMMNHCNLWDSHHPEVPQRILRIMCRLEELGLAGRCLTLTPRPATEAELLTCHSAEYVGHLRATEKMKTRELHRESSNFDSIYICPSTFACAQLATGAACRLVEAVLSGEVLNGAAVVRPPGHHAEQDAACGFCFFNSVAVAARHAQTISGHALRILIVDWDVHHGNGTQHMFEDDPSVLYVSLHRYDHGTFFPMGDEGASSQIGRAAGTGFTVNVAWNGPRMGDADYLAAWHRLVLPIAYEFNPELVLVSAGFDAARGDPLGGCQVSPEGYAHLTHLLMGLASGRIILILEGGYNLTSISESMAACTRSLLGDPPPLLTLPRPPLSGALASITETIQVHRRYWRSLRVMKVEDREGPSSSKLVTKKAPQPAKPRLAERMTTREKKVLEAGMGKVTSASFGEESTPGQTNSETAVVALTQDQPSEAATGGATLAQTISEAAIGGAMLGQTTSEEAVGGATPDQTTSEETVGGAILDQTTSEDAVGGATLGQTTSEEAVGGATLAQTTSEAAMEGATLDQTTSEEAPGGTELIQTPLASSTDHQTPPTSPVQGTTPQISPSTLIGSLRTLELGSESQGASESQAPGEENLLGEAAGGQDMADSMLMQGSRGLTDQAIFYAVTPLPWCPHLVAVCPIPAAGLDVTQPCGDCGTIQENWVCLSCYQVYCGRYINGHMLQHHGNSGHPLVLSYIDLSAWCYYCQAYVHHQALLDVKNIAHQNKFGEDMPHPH

T1 sequence (Q92769 whole entry): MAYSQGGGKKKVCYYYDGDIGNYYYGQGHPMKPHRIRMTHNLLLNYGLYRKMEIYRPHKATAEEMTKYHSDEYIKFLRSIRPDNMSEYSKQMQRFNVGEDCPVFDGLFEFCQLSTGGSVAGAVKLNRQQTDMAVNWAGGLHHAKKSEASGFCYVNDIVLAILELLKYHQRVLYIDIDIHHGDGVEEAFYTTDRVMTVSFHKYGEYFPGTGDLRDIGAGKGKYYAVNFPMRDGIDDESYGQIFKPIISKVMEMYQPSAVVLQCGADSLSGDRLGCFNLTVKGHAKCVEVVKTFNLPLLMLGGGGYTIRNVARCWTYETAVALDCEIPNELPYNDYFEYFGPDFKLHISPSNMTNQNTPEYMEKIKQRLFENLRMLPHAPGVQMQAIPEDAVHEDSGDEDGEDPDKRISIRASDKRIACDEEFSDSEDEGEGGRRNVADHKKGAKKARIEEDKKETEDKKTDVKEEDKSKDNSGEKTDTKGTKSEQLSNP
Sequence of Histone deacetylase 1 (Q13547 whole entry): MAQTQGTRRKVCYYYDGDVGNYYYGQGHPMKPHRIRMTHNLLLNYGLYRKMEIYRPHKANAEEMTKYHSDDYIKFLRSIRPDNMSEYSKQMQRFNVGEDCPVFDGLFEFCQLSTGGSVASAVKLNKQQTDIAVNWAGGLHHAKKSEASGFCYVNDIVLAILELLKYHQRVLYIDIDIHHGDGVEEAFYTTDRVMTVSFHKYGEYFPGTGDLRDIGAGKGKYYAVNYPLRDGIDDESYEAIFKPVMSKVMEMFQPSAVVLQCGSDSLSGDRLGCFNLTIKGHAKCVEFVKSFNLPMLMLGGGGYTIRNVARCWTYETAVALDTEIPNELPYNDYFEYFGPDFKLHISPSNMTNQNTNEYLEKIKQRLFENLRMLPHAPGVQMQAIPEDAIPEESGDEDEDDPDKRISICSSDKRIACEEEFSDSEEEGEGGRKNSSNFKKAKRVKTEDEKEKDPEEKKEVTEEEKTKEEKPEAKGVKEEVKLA

## CC(C)(C)OC(=O)CC(O)/C=C/CCSSCC/C=C/C(O)CC(=O)OC(C)(C)C (configuration not stated)
[1]
  Drug uptake: Active
[2]
  AUC: 31091 ng·min/g
DU-145
  inhibition at 100 µM: 80%
[3]
  Tmax: 10 min
[4]
  Drug uptake: Active
[5]
  k el: 0.000283 s⁻¹
Histone deacetylase 2 [6]
  IC50: 10 µM
[7]
  k el: 0.000367 s⁻¹
[8]
  Tmax: 10 min
Histone deacetylase 1
  IC50: 8.7 µM
[9]
  t1/2: 13.4 min
Histone deacetylase 8
  IC50: 11 µM
[10]
  t1/2: 41 min
[11]
  Cmax: 131.2 ng/mL
[12]
  MTD: > 200 mg/kg
Histone deacetylase 2 [13]
  IC50: 10 µM
[14]
  IC50: 12 µM

From ChEMBL document CHEMBL5046273, “Development of a Novel, Small-Molecule Brain-Penetrant Histone Deacetylase Inhibitor That Enhances Spatial Memory Formation in Mice” (J Med Chem, 2022)
